Assay results as given in ChEMBL document CHEMBL1159380, “Marine natural products as novel antioxidant prototypes” (J Nat Prod, 2003).
Active and inactive are the calls of the source. The calls are words filed in the database; no cut-off is given here.

What was measured:
HL-60 = assay: Antioxidant activity against TPA-induced ROS production in human HL60 cells by 2',7'-dichlorodihydrofluorescein diacetate cellular-based assay; type: functional, cell-based
Summary of the method: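 HL-60 cells (1 × 10^6 cells/mL) in RPMI 1640 with 10% FBS and antibiotics, 37 °C, 5% CO2. Cells were pretreated 30 min with a range of test concentrations, then stimulated 30 min with 100 ng/mL TPA, then given DCFH-DA (5 μg/mL) for 15 min. DCF fluorescence was read at 530 nm, and percent inhibition was calculated against TPA-treated controls without test material.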

[1] = system: Radical scavenging activity; assay: Antioxidant activity assessed as DPPH free radical scavenging activity by TLC […] assay; type: functional
Summary of the method: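 Compounds were dissolved in DMSO at 2.0 mg/mL and 4.0 μg of each was spotted onto scored silica gel GF TLC plates. Residual DMSO was removed under vacuum. Plates were sprayed with 0.2% (w/v) DPPH in MeOH and radical scavenging was judged visually 30 min after spraying.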

IC50 (HL-60; Homo sapiens, HL-60) [µM] | IC50 (HL-60; hl-60) [µM] | Molecule | Activity [1] | Activity (HL-60)
> 31 | – | COc1c(OC)c(O)c2c(=O)c(C)c(/C=C/c3cc(O)cc(O)c3)oc2c1OC [HORMOTHAMNIONE] | – | –
> 55 | – | COc1cc2ccnc3c2c(c1O)N(C)C=C3 [ISOAAPTAMINE] | Active | –
27 | – | CC1(C)CCC[C@]2(C)[C@H]3C=C4C=C(O)C(=O)C=C4O[C@@]3(C)CC[C@@H]12 [PUUPEHENONE] | Active | –
> 23 | – | O=C1C(C2=C3c4ccccc4NC3/C(=C\c3ccc(O)cc3)C2=O)=C2C(=Nc3ccccc32)/C1=C\c1ccc(O)cc1 (stereo not given) [SCYTONEMIN] | – | –
– | 255 | VITAMIN E [listing 1 of 2 here] | – | –

The remaining lines, values behind:

Molecule | IC50 (HL-60; Homo sapiens, HL-60) [µM] | IC50 (HL-60; hl-60) [µM] | Activity [1] | Activity (HL-60)
CC(C)=CCC[C@H](C)c1ccc(C)cc1O | 209 | – | – | –
C/C(=C\Cc1cc(O)c(Br)cc1O)CCCC(C)(C)O | > 14.6 | – | Active | –
CC(=O)OC/C=C(\OC(C)=O)C(C)=O | 49 | – | inactive | –
Cc1ccc([C@@H](C)CCCC(C)(C)O)c(O)c1 | – | – | – | inactive
COc1cc2ccnc3c2c(c1OC)NC=C3 [AAPTAMINE] | > 55 | – | Active | –
CCC(C)CC(C(=O)N/C=C\c1c[nH]c2ccccc12)N(C)Cc1ccc(O)cc1 (stereo not given) [ARAGILAMIDE] | 11 | – | – | –
O=C1O[C@H]([C@@H](O)CO)C(O)=C1O [ASCORBIC ACID] | 9.7 | – | Active | –
OCc1cc(Br)c(O)c(O)c1Cc1ccc(O)c(Br)c1 [AVRAINVILLEOL] | 6.1 | – | Active | –
CC(C)=CCC/C(C)=C/Cc1cc(O)c(Br)cc1O [CYMOPOL] | 4 | – | Active | –
COc1c(OC)c(O)c2c(=O)c(C)c(/C=C/c3cc(OC(C)=O)cc(OC(C)=O)c3)oc2c1OC [HORMOTHAMNIONE DIACETATE] | 18.3 | – | inactive | –
VITAMIN E [listing 2 of 2 here] | – | – | Active | –
